The values below come from ChEMBL document CHEMBL1140162, “3-amino-7-phthalazinylbenzoisoxazoles as a novel class of potent, selective, and orally available inhibitors of p38alpha mitogen-activated protein kinase” (J Med Chem, 2008).

In series [1] the test system is THP-1. Description: Inhibition of LPS-induced TNFalpha production in human THP1 cells after 3 hrs. The format is functional, cell-based. The conditions noted are these: THP-1, 3 h.
The target of series [2] is T1, Mitogen-activated protein kinase 14 (Homo sapiens, UniProt Q16539). Kind of series: Inhibition of human recombinant GST-tagged p38alphaMAPK-induced ATF2 phosphorylation.
Series [3] has as its target Cytochrome P450 3A4 (Homo sapiens, UniProt P08684). Description: Inhibition of CYP3A4 in human liver microsomes. The format is ADME, Microsome. For orientation: Liver microsomes are a subcellular fraction often used to study metabolism.
Series [4] deals with Blood. Kind of series: Inhibition of TNF-induced IL8 production in human whole blood. The format is functional, tissue-based.
Series [5] deals with Cytochrome P450 2D6 (Homo sapiens, UniProt P10635). Kind of series: Inhibition of CYP2D6. The format is ADME.
Series [6] relates to Liver microsomes. Description: Metabolic stability in Sprague-Dawley rat liver microsomes assessed per mg of protein by LCMS in presence of NADPH. The format is ADME, Microsome. The essentials:
(§1)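 Test article 1 µM incubated with rat or human liver microsomes (0.1 mg/mL) in 66.67 mM potassium phosphate pH 7.4; NADPH 1 mM started reaction, blank without NADPH; stopped at 10 min with acetonitrile/0.05% formic acid; remaining parent quantified by LCMS; triplicates.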

The test system of series [7] is Rattus norvegicus. Description: Oral bioavailability in Sprague-Dawley rat at 10 mg/kg. The format is ADME, organism-based. The settings on record: in vivo. A digest of the protocol:
(§2)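 Sprague-Dawley rats dosed orally at 10 mg/kg as a solution in 1% Tween-80 in OralPlus (pH 2.2); bioavailability derived against 2 mg/kg iv dosing.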

In series [8] the test system is Rattus norvegicus. Description: Cmax in Sprague-Dawley rat at 10 mg/kg, po. The settings on record: in vivo. Also noted: dose 10 mg/kg, route oral. The format is ADME, organism-based. The essentials: as §2
Series [9] can be described thus: Concentration of drug level in po dosed collagen-induced arthritis Lewis rat model after 24hrs. The format is ADME, organism-based. The conditions noted are these: in vivo, read-out: Drug uptake. The essentials:
(§3)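 Lewis rats immunized intradermally with porcine type II collagen in incomplete Freund's adjuvant; dosing oral, once daily for 7 days from disease onset (days 10-12), vehicle 1% Tween-80 in Oraplus pH 2.2, doses 0.03-3.0 mg/kg. Paw diameter measured daily days 0-7; area under swelling curve used for percent inhibition versus vehicle; n = 8 rats/group. Exposure values interpolated.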

Series [10] concerns the target T2, Mast/stem cell growth factor receptor Kit (Homo sapiens, UniProt P10721). Description: Inhibition of c-KIT.
The subject of series [11] is Rattus norvegicus. Description: Cmax in po dosed collagen-induced arthritis Lewis rat model. Also noted: route oral. The conditions noted are these: in vivo. The format is ADME, organism-based. A digest of the protocol:
as §3

Series [12] concerns Rattus norvegicus. Kind of series: AUC (0 to 24 hrs) in po dosed collagen-induced arthritis Lewis rat model. The format is ADME, organism-based. Also noted: time < 24 hr, route oral. The conditions noted are these: in vivo. The essentials: as §3
Series [13] has as its target T3, Platelet-derived growth factor receptor beta (Homo sapiens, UniProt P09619). Description: Inhibition of PDGFRbeta at 1 uM relative to control.
Series [14] in a line: Tmax in Sprague-Dawley rat at 10 mg/kg, po. The settings on record: in vivo. Also noted: dose 10 mg/kg, route oral. The format is ADME, organism-based. A digest of the protocol: as §2
Series [15] concerns the target T1, Mitogen-activated protein kinase 14. Description: Inhibition of p38alpha at 1 uM relative to control.
A short description of series [16]: Elimination half life in Sprague-Dawley rat at 2 mg/kg, iv. Set-up: dose 2 mg/kg, route intravenous. The conditions noted are these: in vivo. The format is ADME, organism-based. A digest of the protocol:
(§4)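 Sprague-Dawley rats given 2 mg/kg intravenously; clearance, volume of distribution and elimination half-life derived from plasma profile.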

Series [17] has as its system Rattus norvegicus. Description: Antiinflammatory effect in po dosed collagen-induced arthritis Lewis rat model assessed as inhibition of paw swelling administered once a day for 7 days. The format is functional. The essentials:
as §3

Series [18] has as its target T2, Mast/stem cell growth factor receptor Kit. Description: Inhibition of c-KIT at 1 uM relative to control.
The target of series [19] is T4, Mitogen-activated protein kinase 11 (Homo sapiens, UniProt Q15759). Kind of series: Inhibition of p38beta at 1 uM relative to control.
A short description of series [20]: Protein binding in Sprague-Dawley rat plasma. The format is ADME, cell-free. The settings on record: read-out: PPB (converted). The essentials: (§5)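 Plasma protein binding in rat or human plasma measured by ultrafiltration.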
Series [21] concerns the target Voltage-gated inwardly rectifying potassium channel KCNH2 (Homo sapiens, UniProt Q12809). Kind of series: Inhibition of human ERG by manual electrophysiology.
Series [22] deals with T4, Mitogen-activated protein kinase 11. Description: Inhibition of human recombinant GST-tagged p38beta-induced ATF2 phosphorylation.
For series [23], the target named is T5, Nuclear receptor subfamily 1 group I member 2 (Homo sapiens, UniProt O75469).
T5 sequence (O75469 whole entry): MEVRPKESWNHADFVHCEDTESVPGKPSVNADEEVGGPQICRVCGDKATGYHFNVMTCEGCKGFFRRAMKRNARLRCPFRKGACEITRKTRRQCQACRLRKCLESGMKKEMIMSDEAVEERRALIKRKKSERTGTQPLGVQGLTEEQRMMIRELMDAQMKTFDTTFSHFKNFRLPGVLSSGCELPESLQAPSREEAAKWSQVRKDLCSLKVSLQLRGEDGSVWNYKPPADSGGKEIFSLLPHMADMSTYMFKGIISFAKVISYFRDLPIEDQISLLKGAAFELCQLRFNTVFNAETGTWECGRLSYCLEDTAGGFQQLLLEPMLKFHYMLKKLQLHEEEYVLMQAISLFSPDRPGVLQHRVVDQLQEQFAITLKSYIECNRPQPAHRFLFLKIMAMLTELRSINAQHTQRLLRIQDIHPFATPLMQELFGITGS
Description: Activation of human PXR.

A short description of series [24]: Protein binding in human plasma. The format is ADME, cell-free. The conditions noted are these: read-out: PPB (converted). A digest of the protocol: as §5
Series [25] can be described thus: Volume of distribution in Sprague-Dawley rat at 2 mg/kg, iv. The settings on record: in vivo. The format is ADME, organism-based. Also noted: dose 2 mg/kg, route intravenous. A digest of the protocol:
as §4

Series [26] deals with T3, Platelet-derived growth factor receptor beta. Kind of series: Inhibition of PDGFRbeta.
Series [27] concerns Liver microsomes. Description: Metabolic stability in human liver microsomes assessed per mg of protein by LCMS in presence of NADPH. The format is ADME, Microsome. The essentials:
as §1

Bounds are passed on as bounds.

T1 sequence (Q16539 whole entry): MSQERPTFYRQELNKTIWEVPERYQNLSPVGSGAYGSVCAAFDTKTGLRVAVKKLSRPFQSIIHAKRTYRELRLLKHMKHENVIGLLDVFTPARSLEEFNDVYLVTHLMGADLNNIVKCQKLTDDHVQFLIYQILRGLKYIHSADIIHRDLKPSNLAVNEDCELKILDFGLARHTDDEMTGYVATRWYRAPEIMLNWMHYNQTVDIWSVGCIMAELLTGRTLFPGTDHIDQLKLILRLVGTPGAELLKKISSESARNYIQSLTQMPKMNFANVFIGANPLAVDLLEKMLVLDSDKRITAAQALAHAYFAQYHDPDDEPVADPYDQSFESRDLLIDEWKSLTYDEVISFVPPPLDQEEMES
Cytochrome P450 3A4, sequence (P08684 whole entry): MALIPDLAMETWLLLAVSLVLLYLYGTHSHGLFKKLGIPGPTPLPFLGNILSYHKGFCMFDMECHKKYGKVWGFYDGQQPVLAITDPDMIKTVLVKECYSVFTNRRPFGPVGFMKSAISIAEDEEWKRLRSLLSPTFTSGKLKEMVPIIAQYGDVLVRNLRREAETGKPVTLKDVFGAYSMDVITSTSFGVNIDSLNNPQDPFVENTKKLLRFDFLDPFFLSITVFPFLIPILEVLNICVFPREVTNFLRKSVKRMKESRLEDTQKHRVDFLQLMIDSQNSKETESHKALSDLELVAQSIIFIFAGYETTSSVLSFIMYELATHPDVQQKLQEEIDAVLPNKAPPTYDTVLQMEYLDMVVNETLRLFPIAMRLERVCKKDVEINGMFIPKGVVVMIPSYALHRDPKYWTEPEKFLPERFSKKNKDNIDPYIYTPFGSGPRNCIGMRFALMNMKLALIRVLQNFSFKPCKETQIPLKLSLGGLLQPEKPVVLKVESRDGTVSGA
Cytochrome P450 2D6, sequence (P10635 whole entry): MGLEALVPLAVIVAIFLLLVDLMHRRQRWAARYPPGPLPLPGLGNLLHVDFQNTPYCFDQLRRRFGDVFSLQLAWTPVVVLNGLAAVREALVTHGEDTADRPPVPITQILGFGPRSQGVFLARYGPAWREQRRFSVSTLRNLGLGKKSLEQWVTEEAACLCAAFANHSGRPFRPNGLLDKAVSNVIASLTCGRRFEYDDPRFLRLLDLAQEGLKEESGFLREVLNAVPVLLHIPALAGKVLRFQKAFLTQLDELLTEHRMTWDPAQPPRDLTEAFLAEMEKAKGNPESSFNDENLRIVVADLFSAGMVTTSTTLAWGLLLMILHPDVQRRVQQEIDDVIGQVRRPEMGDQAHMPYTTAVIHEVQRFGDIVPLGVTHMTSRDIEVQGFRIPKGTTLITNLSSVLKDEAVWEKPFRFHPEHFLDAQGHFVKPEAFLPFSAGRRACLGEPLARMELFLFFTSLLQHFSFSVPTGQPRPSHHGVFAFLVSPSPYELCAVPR
T3 sequence (P09619 whole entry): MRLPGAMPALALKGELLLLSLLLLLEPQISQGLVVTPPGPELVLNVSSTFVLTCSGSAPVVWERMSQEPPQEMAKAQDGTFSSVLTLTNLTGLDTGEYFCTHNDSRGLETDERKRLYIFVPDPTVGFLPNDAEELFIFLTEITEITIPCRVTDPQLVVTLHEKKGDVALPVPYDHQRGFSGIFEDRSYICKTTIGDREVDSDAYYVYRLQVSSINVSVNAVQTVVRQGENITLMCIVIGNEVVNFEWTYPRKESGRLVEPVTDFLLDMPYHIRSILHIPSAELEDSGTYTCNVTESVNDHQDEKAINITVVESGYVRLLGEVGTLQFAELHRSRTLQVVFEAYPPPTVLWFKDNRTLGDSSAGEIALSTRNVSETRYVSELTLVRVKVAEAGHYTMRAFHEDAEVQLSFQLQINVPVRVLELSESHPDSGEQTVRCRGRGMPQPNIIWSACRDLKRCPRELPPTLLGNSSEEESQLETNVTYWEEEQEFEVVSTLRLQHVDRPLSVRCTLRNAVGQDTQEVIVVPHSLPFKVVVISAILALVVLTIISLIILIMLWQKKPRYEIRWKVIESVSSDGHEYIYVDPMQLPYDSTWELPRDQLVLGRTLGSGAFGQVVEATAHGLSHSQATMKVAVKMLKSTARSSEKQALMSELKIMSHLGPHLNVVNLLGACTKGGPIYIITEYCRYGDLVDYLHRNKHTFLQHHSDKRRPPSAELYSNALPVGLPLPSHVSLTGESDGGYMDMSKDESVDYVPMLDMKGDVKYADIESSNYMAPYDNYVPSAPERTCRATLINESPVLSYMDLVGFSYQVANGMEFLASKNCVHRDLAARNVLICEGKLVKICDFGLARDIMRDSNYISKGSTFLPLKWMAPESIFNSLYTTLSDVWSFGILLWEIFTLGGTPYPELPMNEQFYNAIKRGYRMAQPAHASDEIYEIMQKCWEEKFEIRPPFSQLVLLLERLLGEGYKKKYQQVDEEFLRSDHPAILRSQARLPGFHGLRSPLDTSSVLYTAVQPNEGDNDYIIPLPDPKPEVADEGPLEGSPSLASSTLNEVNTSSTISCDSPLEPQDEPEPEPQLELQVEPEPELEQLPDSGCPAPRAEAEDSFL
T4 sequence (Q15759 whole entry): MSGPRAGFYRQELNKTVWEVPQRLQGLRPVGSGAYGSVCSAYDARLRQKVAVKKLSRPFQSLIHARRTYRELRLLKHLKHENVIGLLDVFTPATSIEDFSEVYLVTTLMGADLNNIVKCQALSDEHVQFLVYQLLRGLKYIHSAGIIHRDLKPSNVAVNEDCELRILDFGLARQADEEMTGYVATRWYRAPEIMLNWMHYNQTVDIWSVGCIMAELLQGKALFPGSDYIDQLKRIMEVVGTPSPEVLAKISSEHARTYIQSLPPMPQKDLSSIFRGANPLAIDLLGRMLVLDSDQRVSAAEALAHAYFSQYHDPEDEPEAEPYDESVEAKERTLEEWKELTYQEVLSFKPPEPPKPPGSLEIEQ
T2 sequence (P10721 whole entry): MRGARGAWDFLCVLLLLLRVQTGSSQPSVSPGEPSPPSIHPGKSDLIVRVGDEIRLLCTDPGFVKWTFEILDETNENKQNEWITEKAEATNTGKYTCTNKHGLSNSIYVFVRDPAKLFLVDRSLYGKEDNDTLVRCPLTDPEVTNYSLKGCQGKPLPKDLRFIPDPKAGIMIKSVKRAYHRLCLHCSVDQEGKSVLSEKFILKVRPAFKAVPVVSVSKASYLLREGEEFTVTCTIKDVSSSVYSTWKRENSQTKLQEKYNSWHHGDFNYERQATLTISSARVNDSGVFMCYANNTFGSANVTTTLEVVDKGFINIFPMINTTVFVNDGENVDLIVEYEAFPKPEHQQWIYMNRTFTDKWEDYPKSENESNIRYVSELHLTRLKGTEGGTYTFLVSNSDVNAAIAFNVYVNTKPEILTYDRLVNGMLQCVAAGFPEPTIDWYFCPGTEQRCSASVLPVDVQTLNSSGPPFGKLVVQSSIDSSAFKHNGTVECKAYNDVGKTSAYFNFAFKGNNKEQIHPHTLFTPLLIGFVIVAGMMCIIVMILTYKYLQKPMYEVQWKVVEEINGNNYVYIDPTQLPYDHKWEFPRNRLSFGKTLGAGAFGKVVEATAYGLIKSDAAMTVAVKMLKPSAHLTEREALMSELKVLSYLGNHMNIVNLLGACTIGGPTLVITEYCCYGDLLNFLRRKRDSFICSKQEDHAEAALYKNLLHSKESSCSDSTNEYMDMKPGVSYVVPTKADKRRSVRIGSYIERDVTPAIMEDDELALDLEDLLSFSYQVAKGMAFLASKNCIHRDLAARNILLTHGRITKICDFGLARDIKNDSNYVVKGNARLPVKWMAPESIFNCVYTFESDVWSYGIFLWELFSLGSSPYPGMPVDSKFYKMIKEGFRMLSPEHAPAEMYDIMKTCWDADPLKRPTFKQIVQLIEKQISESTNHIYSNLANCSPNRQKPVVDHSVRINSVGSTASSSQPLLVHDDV
Voltage-gated inwardly rectifying potassium channel KCNH2, sequence (Q12809 whole entry): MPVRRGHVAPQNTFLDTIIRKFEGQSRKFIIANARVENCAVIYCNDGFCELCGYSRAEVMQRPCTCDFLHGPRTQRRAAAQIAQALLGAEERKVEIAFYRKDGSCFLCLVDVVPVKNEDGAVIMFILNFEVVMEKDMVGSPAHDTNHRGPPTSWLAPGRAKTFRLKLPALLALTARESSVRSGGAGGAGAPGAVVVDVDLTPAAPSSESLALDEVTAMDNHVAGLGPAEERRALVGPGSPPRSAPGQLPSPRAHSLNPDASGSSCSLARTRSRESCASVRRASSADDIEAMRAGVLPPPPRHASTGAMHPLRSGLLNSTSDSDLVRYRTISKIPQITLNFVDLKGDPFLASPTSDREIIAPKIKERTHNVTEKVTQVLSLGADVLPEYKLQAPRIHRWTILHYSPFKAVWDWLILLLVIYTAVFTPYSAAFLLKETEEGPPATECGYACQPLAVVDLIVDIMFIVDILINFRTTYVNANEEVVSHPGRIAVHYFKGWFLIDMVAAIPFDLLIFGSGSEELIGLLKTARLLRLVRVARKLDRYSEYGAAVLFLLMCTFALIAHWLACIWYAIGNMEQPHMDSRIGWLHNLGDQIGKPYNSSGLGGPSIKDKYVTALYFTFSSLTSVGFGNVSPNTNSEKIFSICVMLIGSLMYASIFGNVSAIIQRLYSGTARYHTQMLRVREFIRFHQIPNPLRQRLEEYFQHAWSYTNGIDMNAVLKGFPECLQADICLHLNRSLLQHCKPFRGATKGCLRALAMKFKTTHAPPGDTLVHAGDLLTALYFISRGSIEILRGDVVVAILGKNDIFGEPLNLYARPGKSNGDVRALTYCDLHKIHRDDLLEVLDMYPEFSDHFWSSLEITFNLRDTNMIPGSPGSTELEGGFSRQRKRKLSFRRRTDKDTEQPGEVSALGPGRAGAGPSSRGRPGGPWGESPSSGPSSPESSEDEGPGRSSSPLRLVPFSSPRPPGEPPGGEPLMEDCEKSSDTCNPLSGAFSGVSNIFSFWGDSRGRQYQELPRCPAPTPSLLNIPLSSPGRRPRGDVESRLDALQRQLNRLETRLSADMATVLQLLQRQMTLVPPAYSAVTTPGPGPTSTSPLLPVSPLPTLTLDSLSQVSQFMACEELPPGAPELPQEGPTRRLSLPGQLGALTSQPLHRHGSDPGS

As usually defined, the IC50 is the point on the concentration scale where inhibition reaches its midpoint. A high value points to weaker potency in that assay. The term Ki denotes the dissociation constant of the complex between target and ligand, obtained from inhibition or displacement. Take `CCNc1noc2c(-c3ccc4c(N5CCOC[C@@H]5C)nncc4c3)c(C)ccc12`: the IC50 is 0.4 nM in series [1], 10000 nM in [3] and 2 nM in [4]. In series [2], the Ki came to 0.3 nM.

Regarding `CC(=O)N1CCN(c2nncc3cc(-c4c(C)ccc5c(NC6CC6)noc45)ccc23)[C@@H](C)C1`, the results for the IC50 in series [1], in series [4] and in series [5] were 0.8 nM, 1.4 nM and above 25000 nM, respectively. Further, in [2], the Ki was 0.8 nM.

Regarding `CNc1noc2c(-c3ccc4c(C(C)C)nncc4c3)c(C)ccc12`, the results for the IC50 in [1], in series [3] and in series [4] were 1.1 nM, above 25000 nM and 3.4 nM, respectively. Moreover, the Ki in [2] came to 1.1 nM.

`CNc1noc2c(-c3ccc4c(OC(C)C)nncc4c3)c(C)ccc12`: the results for the IC50 in [1], in series [3] and in [4] were 0.7 nM, above 25000 nM and 7 nM, respectively. Further, in [2], the Ki worked out at 0.4 nM.

For the compound `Cc1ccc2c(NC3CC3)noc2c1-c1ccc2c(N3CCOC[C@@H]3C)nncc2c1`, the IC50 in series [1] is 0.6 nM; in series [3], 5600 nM; in [4], 1.3 nM; in series [5], above 25000 nM. Also, the Ki in [2] was 0.7 nM.

As to `CNc1noc2c(-c3ccc4c(N5CCOC[C@@H]5C)nncc4c3)c(Cl)ccc12`, the IC50 came to 1.3 nM in [1], 6000 nM in series [3] and 3.3 nM in [4]. For the same compound, the Ki in series [2] turned out to be 0.2 nM.

For `Cc1ccc2c(N)n[nH]c2c1-c1ccc2c(N3CCOC[C@@H]3C)nncc2c1`, the IC50 came out at 120 nM in series [1] and 153 nM in series [4]. In addition, the Ki in series [2] was 16 nM.

As for `Cc1ccc2c(N)noc2c1-c1ccc2c(N3CCOC[C@@H]3C)nncc2c1`, the IC50 in series [1] is 3.6 nM; in [3] it was 12000 nM; in series [4], 5.2 nM. In addition, the Ki in series [2] is 0.3 nM.

Regarding `CC[C@H](C)Nc1nncc2cc(-c3c(C)ccc4c(NC)noc34)ccc12`, the IC50 in series [1] is 1.3 nM; in [3] it was above 25000 nM; in series [4], 2.1 nM. Further, the Ki in [2] was determined as 0.2 nM.

For the compound `Cc1ccc2c(NC3CC3)noc2c1-c1ccc2c(NC(C)C)nncc2c1`, the IC50 was 0.4 nM in series [1], 5600 nM in series [3], 0.7 nM in series [4] and above 25000 nM in series [5]. In [2], the inhibition constant (Ki) stood at 0.5 nM.

As to `CC(C)Nc1noc2c(-c3ccc4c(N5CCOC[C@@H]5C)nncc4c3)c(Cl)ccc12`, the IC50 in series [1] is 3.6 nM; in series [3], 4500 nM; in series [4], 15 nM. In addition, the Ki in series [2] was determined as 0.4 nM.

For `CNc1noc2c(-c3ccc4c(NC(C)C)nncc4c3)c(C)ccc12`, the IC50 in [1] is 0.7 nM; in series [3] it was above 25000 nM; in series [4], 2.2 nM. For the same compound, the Ki in series [2] amounted to 0.5 nM.

With `CC(=O)Nc1noc2c(-c3ccc4c(N5CCOC[C@@H]5C)nncc4c3)c(C)ccc12`, the figures for the IC50 in series [1], in [3] and in series [4] were 0.7 nM, above 25000 nM and 2 nM, respectively. Moreover, in [2], the Ki is 0.6 nM.

Take `CNc1noc2c(-c3ccc4c(N5CCOC[C@H]5C)nncc4c3)c(C)ccc12`: the IC50 in series [1] was 1 nM; in [3], above 25000 nM; in [4], 4.5 nM. Further, the Ki in [2] turned out to be 0.3 nM.

Turning to `Cc1ccc2c(N)nsc2c1-c1ccc2c(N3CCOC[C@@H]3C)nncc2c1`, the results for the IC50 in series [1], in series [3] and in series [4] were 29 nM, 4000 nM and 50 nM, respectively. Also, in [2], the Ki was found to be 2 nM.

In general, Cmax refers to the highest concentration seen after dosing. For orientation: AUC means concentration integrated over time. Read a high AUC as more exposure. One may read the inhibition as the share of the control response that was lost under treatment. The low end stands for a weak effect, the high end for a strong effect. The Tmax is the time at which the peak concentration occurs. What is called half-life is the time needed for the level to fall by half in the phase considered. The low end stands for rapid decline, the high end for slow decline. The term ED50 denotes the dose that gives a 50% effect, or the effect in half of the subjects. By Vd is commonly meant a proportionality between amount in the body and measured concentration, not a real space. Turning to `CNc1noc2c(-c3ccc4c(N5CCOC[C@@H]5C)nncc4c3)c(C)ccc12`, the IC50 was 0.4 nM in series [1]; 1600 nM in series [10]; above 25000 nM in series [3]; 3.3 nM in series [4]; 13000 nM in [21]; 830 nM in series [26]. Besides, the values for the Stability in series [6] and in [27] were 120 µL/min and 132 µL/min, respectively. Further, the F in series [7] is 67%. Moreover, the Cmax in series [8] is 1040 ng/mL; in series [11], 7 nM. For the same compound, the concentration at 24 h in [9] amounted to 0.3 nM. For the same compound, the Ki in series [2] was determined as 0.4 nM; in series [22], 1.8 nM. In series [12], this compound registered an AUC of 0.0224 µM·h. In addition, the inhibition in [13], in [15], in series [18] and in series [19] was below 50% each time. Moreover, the Tmax in series [14] worked out at 1.7 h. Also, the half-life in series [16] is 2.8 h. The Activity entry was “Dose-dependent effect” in series [17] and “Not Active” in [23]. In series [17] (168 h), the ED50 stood at 0.05 mg/kg. Also, the results for the fraction unbound in series [20] and in series [24] were 0.1 and 0.08, respectively. The Vd in series [25] came to 2.4 L/kg.

Consider `Cc1ccccc1-c1nncc2cc(-c3c(C)ccc4c(NC5CC5)noc34)ccc12`, for which the IC50 in series [1] was 0.4 nM; in [3] it was 1800 nM; in series [4], 3.3 nM; in [5] it was above 25000 nM. The Ki in series [2] came to 0.4 nM.
